ChEMBL document CHEMBL3763025, “Synthesis of novel diflunisal hydrazide-hydrazones as anti-hepatitis C virus agents and hepatocellular carcinoma inhibitors” (Eur J Med Chem, 2016)
The source made the active and inactive calls. The calls are words filed in the database; no cut-off is given here.

Tests used:
Hepatitis C virus [1] = test: Antiviral activity against HCV genotype 2a infected in Huh7.5 FGR-JC1-Rluc2A cells assessed as inhibition of viral replication at 50 uM after 42 hrs by MTS assay relative to control; assay type: functional; conditions: Hepacivirus hominis, Huh7.5, 42 h, in the assay text read “Renilla luciferase reporter assay” for “MTS assay”
In short: (§1)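 Replicon reporter cells (Huh7/Rep-Feo1b or Huh7.5-FGR-JC1-Rluc2A) grown in DMEM with 10% fetal calf serum and 0.5 mg/mL G418 at 37°C, 5% CO2. Seeded at 1x10^4 per well, compound added 8 h after seeding at 50 µM for 42 h. Luciferase signal expressed relative to equivalent DMSO-treated controls. Average of three independent experiments.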

Hepatitis C virus [2] = test: Antiviral activity against HCV genotype 1b infected in Huh7/Rep-Feo1b cells assessed as inhibition of viral replication at 50 uM after 42 hrs by MTS assay relative to control; assay type: functional, Hepacivirus hominis; conditions: Huh-7, 42 h; in short: as §1
[3] = Cytotoxicity against human Huh7.5 cells assessed as cell viability after 42 hrs by MTS assay; assay type: cell-based, Huh-7
In short: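 CC50 measured in parental Huh7.5 cells using the colorimetric MTS assay, with equal amounts of DMSO as control. Mean of three independent experiments with standard deviation.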

Hepacivirus hominis = test: Inhibition of HCV NS5B RNA dependent RNA polymerase using UTP/[alpha-32P]UTP as substrate at 50 uM after 1 hr by liquid scintillation counter analysis
[4] = Selectivity index, ratio of CC50 for human Huh7.5 cells to EC50 for HCV genotype 1b infected in Huh7/Rep-Feo1b cells; parameters: species or system Huh-7
In short: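 Selectivity index taken as the ratio of CC50 (MTS assay, parental Huh7.5 cells) to EC50 (dose-response curves at 8-10 concentrations, Huh7/Rep-Feo1b luciferase replicon, 42 h treatment).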

[5] = Cell cycle arrest in human Mahlavu cells assessed as accumulation at subG1/G0 phase at IC50 after 72 hrs by propidium iodide staining-based Muse cell cycle analyzer; assay type: functional
Mahlavu = test: Induction of apoptosis in human Mahlavu cells assessed as cleavage of PARP protein at IC50 after 72 hrs by Western blot analysis; assay type: functional, cell-based
In short: (§2)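 Cells plated in 100 mm dishes. […] Western blot probed with anti-PARP to detect cleaved PARP, with β-actin as loading control.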

Huh-7 [6] = test: Induction of apoptosis in human HuH7 cells assessed as nuclear condensation at IC50 after 72 hrs by hoechst 33258 staining based fluorescence microscopy; assay type: functional, cell-based
[7] = Cytotoxicity against human HuH7 cells assessed as inhibition of cell proliferation after 72 hrs by sulforhodamine B assay; assay type: functional, cell-based, Huh-7
In short: (§3)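 Liver cancer cells grown in DMEM or RPMI with 10% FCS, 2 mM L-glutamine and penicillin/streptomycin at 37°C, 5% CO2. Plated at 1000-3000 cells per well for 24 h, then exposed to 2.5–40 µM for 72 h. Cells TCA-fixed, stained with 0.4% sulforhodamine B in 1% acetic acid, dye solubilized in 10 mM Tris base, absorbance read at 515 nm. Normalized to DMSO, triplicate.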

[8] = Cytotoxicity against human Mahlavu cells assessed as inhibition of cell proliferation after 72 hrs by sulforhodamine B assay; assay type: functional, cell-based; in short: as §3
HepG2 = test: Cytotoxicity against human HepG2 cells assessed as inhibition of cell proliferation after 72 hrs by sulforhodamine B assay; assay type: functional, cell-based; in short: as §3
Huh-7 [9] = test: Induction of apoptosis in human HuH7 cells assessed as DNA fragmentation at IC50 after 72 hrs by hoechst 33258 staining based fluorescence microscopy; assay type: functional, cell-based
[10] = Cytotoxicity against human FOCUS cells assessed as inhibition of cell proliferation after 72 hrs by sulforhodamine B assay; assay type: functional, cell-based; in short: as §3
[11] = Cytotoxicity against human Hep3B cells assessed as inhibition of cell proliferation after 72 hrs by sulforhodamine B assay; assay type: functional, cell-based, Hep 3B2; in short: as §3
Huh-7 [12] = test: Induction of apoptosis in human HuH7 cells assessed as cleavage of PARP protein at IC50 after 72 hrs by Western blot analysis; assay type: functional, cell-based; in short: as §2
Hepatitis C virus [13] = test: Antiviral activity against HCV genotype 1b infected in Huh7/Rep-Feo1b cells assessed as inhibition of viral replication after 42 hrs by MTS assay; assay type: functional, organism-based, Hepacivirus hominis; conditions: Huh-7, 42 h
In short: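 Huh7/Rep-Feo1b replicon reporter cells kept in DMEM with 10% fetal calf serum and 0.5 mg/mL G418 at 37°C, 5% CO2. Cells seeded at 1x10^4 per well, dosed 8 h later and incubated 42 h with DMSO as control. Luciferase signal read relative to DMSO. EC50 derived from dose-response curves at 8-10 concentrations, mean of three independent experiments with standard deviation.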

[14] = Cytotoxicity against human SNU475 cells assessed as inhibition of cell proliferation after 72 hrs by sulforhodamine B assay; assay type: functional, cell-based, SNU-475; in short: as §3

SMILES | inhibition at 50 µM (Hepatitis C virus [1]) | inhibition at 50 µM (Hepatitis C virus [2]) | CC50 at 42 h [3] | inhibition (Hepacivirus hominis) | Ratio CC50/EC50 [4] | EC50 (Hepatitis C virus [13]) | other results
O=C(N/N=C/c1cccc(C(F)(F)F)c1)c1cc(-c2ccc(F)cc2F)ccc1O | 99% | 87% | < 50 µM | 18% |  |  | 
O=C(N/N=C/c1c(Cl)cccc1Cl)c1cc(-c2ccc(F)cc2F)ccc1O | 96% | 72% | < 50 µM | inactive |  |  | 
O=C(N/N=C/c1ccccn1)c1cc(-c2ccc(F)cc2F)ccc1O | 90% | 79% | > 100 µM | inactive | >25.6 | 3.9 µM | Activity [5]: Active; Activity (Mahlavu): Active; Activity (Huh-7 [6]): Active; IC50 ([7]; Homo sapiens, Huh-7, 72 h, read-out: IC50): 10 µM; IC50 [8]: 4.74 µM; IC50 (HepG2; Homo sapiens, HepG2, 72 h, read-out: IC50): 10.3 µM; Activity (Huh-7 [9]): Active; IC50 [10]: 9.29 µM; IC50 ([11]; Homo sapiens, Hep3B, 72 h, read-out: IC50): 16.2 µM; Activity (Huh-7 [12]): inactive; IC50 ([14]; Homo sapiens, SNU-475, 72 h, read-out: IC50): 8.33 µM
O=C(N/N=C/c1ccc2c(c1)OC(F)(F)O2)c1cc(-c2ccc(F)cc2F)ccc1O | 95% | 65% | < 50 µM | inactive |  |  | 
O=C(N/N=C/c1ccncc1)c1cc(-c2ccc(F)cc2F)ccc1O | 23% | 33% | > 50 µM | 7% |  |  | 
O=C(N/N=C/c1cccc2ccccc12)c1cc(-c2ccc(F)cc2F)ccc1O | 70% | 79% | > 200 µM | inactive | >6.1 | 16.5 µM | 
O=C(O)c1cc(-c2ccc(F)cc2F)ccc1O [DIFLUNISAL] |  |  |  |  |  |  | Activity (Huh-7 [6]): inactive; IC50 ([7]; huh-7): Not Active; IC50 [8]: 51.7 µM; IC50 (HepG2; hepg2): Not Active; Activity (Huh-7 [9]): inactive; IC50 [10]: 29.8 µM; IC50 ([11]; hep 3b2): Not Active; IC50 ([14]; snu-475): Not Active
O=C(N/N=C/c1ccc2ccccc2c1)c1cc(-c2ccc(F)cc2F)ccc1O | 58% | 65% | > 100 µM | inactive |  |  | 
O=C(N/N=C/c1cccc(Br)c1)c1cc(-c2ccc(F)cc2F)ccc1O | 92% | 81% | < 50 µM | 9% |  |  | 
O=C(N/N=C/c1cccnc1)c1cc(-c2ccc(F)cc2F)ccc1O | 88% | 83% | > 200 µM | 8% | >24.7 | 8.1 µM | 
O=C(N/N=C/c1cccc(Oc2ccccc2)c1)c1cc(-c2ccc(F)cc2F)ccc1O | 99% | 92% | < 50 µM | 14% |  |  | 
O=C(N/N=C/c1c(F)cccc1F)c1cc(-c2ccc(F)cc2F)ccc1O | 72% | 69% | > 100 µM | inactive |  |  | 
O=C(N/N=C/c1c(F)cccc1Cl)c1cc(-c2ccc(F)cc2F)ccc1O | 74% | 83% | > 50 µM | 11% | >12.8 | 3.9 µM | 
Cc1ccc(/C=N/NC(=O)c2cc(-c3ccc(F)cc3F)ccc2O)s1 | 95% | 64% | > 50 µM | 8% |  |  | 
CCc1ccc(/C=N/NC(=O)c2cc(-c3ccc(F)cc3F)ccc2O)s1 | 96% | 65% | > 50 µM | inactive |  |  | 
O=C(N/N=C/c1cccs1)c1cc(-c2ccc(F)cc2F)ccc1O | 98% | 91% | > 50 µM | 17% | >3.2 | 15.6 µM | 
O=C(N/N=C/c1ccc(C(F)(F)F)cc1)c1cc(-c2ccc(F)cc2F)ccc1O | 99% | 86% | < 50 µM | 12% |  |  | 
N#Cc1ccc(/C=N/NC(=O)c2cc(-c3ccc(F)cc3F)ccc2O)cc1 | 82% | 77% | > 200 µM | inactive | >16.9 | 11.8 µM | 
O=C(N/N=C/c1ccccc1Cl)c1cc(-c2ccc(F)cc2F)ccc1O | 78% | 90% | < 50 µM | 7% |  |  | 
O=C(N/N=C/c1ccc(Cl)c(Cl)c1)c1cc(-c2ccc(F)cc2F)ccc1O | 95% | 66% | < 50 µM | inactive |  |  | 
